Measurements: PubChem BioAssay AID504383 (The Scripps Research Institute Molecular Screening Center, 2011)
Several values for one entry are separate records, joined by “and”; a condition that tells them apart may be missing. Equal entries are not always repeated. The whole screen tested about 2,500 compounds, of which about 1,200 (48%) were called active.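 Rule for the calls: active = mean activation above the low control average plus 3 SD, as set in the primary screen (cut at about 12% in these data); inactive = the rest.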 The set was probably picked from earlier hits. The list shows a part of the results. Some structures have more than one record in an assay (separate samples or runs), and their calls can disagree.

target: Troponin I, cardiac muscle (Homo sapiens) + Troponin T, cardiac muscle (Homo sapiens) + Troponin C, slow skeletal and cardiac muscles (Homo sapiens) (UniProt P19429+P45379+P63316); test: calcium sensitizers of cardiac thin filaments – biochemical, IANBD-TnC fluorescence, triplicate, confirmation (AID 504383); conditions: IANBD-labeled cardiac RTF, Ca2+ sensitivity fluorescence; at 7.2 µM; stronger effect = higher value; scaled from EC20 to saturating calcium; tested at EC20 calcium, 0.472 mM;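 note: 0% = DMSO at 0.472 mM calcium and 100% = DMSO at 2.9 mM calcium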
In short: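 System: Labelled thin filament complex | Technique: Filament fluorescence intensity | Benchmarks: Low control EC20 calcium, high control EC100 calcium | Timing: 15 min at 25 °C | Compound dosing: One dose, 7.2 µM nominal | Probe or stimulus: Ca2+ 0.472 mM, EC20 level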

Row | SMILES | activation
1 | N#Cc1c(NCCCO)nc(-c2ccccc2)c2c1CCCC2 | 16.7% (active)
2 | COC(=O)CCN(C(=O)c1ccc([N+](=O)[O-])cc1)c1ccccn1 | 19.7% (active)
3 | Cc1cc(C)c(NC(=S)N(C)C)c(C)c1 | 42.1% (active)
4 | NC(=O)CC(NC(=O)Cc1ccc(Cl)cc1)c1ccc(N2CCN(c3ccccn3)CC2)c([N+](=O)[O-])c1 (configuration not stated) | 137% (active)
5 | CN1CCC2(CC1)C1CN(C)CC=C1C(C#N)=C(N)C2(C#N)C#N (configuration not stated) | 1.95% (inactive) and 33.7% (active)
6 | CCCN(CCC)S(=O)(=O)c1ccc(C(=O)OCCN2C(=O)c3cccc4c(N5CCOCC5)ccc(c34)C2=O)cc1 | 16.2% (active)
7 | Oc1[nH]c2ccccc2c1N=Nc1cccc(Cl)c1 | 7.29% (inactive)
8 | COC(=O)CCc1c(C)c(C(=O)c2cc(F)c(F)c(F)c2F)c2ccccn12 | -2.54% (inactive)
9 | C=CCNC(=O)NC(=O)COC(=O)CC(NC(N)=O)c1ccc(Cl)cc1 (configuration not stated) | 154% (active)
10 | CCCC[C@H]1COCCS(=O)(=O)N1Cc1ccc(F)cc1 | 0.38% (inactive)
11 | CC(=O)OCC[N+](C)(C)C | 54.7% (active)
12 | COc1ccccc1C(=O)Oc1ccc2c(c1)O/C(=C\c1ccncc1)C2=O | 31.6% (active)
13 | COC(=O)c1ccc(S(=O)(=O)N2CCC(O)CC2)n1C | 30.3% (active)
14 | Cc1ccccc1-n1c(=O)n(CCc2ccccc2)c(=O)c2[nH]cnc21 | 8.97% (inactive)
15 | CC(=O)C1=C(O)CCCC1=NCc1nc2ccccc2[nH]1 | 2.38% (inactive)
16 | Nc1ccc(S(N)(=O)=O)cc1N | 600% (active)
17 | Cn1nnc(NC(=S)NC(=O)/C=C/c2ccco2)n1 | 4.19% (inactive)
18 | Cc1cn(COC/C=C/c2ccccc2)c(=O)[nH]c1=O | 81.1% (active)
19 | CN1CC=C2C(C#N)=C(N)C(C#N)(C#N)[C@H](c3ccoc3)[C@H]2C1 | 62.5% (active)
20 | O=C(Cc1ccc(Cl)cc1)NNS(=O)(=O)c1ccc([N+](=O)[O-])cc1 | 275% (active)
21 | COc1cccc(N=C2NC(=O)/C(=C/c3cc([N+](=O)[O-])ccc3O)S2)c1 | 9.82% (inactive)
22 | O=C(c1ccccc1Nc1ccc(SC(F)F)cc1)N1CCCCC1 | 5.45% (inactive)
23 | O=C1NC(=S)S/C1=C/c1ccc(N2CCOCC2)o1 | 18.5% (active)
24 | Cc1ccc(CNC(=O)CCn2cc(-c3ccc(C)cc3)nc2-c2ccncc2)cc1 | 57.1% (active)
25 | COc1ccc(N2C(N)=NC(N)=NC2(C)C)cc1 | 1.33% (inactive)

Row | SMILES | activation
26 | Cc1ccccc1Nc1nnc(SCC(=O)c2cc3ccccc3o2)s1 | 6.8% (inactive)
27 | Cc1c(/C=N/O)c2ccccn2c1C=O | 8.72% (inactive)
28 | COC(=O)C1=C(C(=O)OC)[C@@H]2Nc3ccccc3[C@@]23C[C@@H](C(=O)OC)N(C(=O)c2cccs2)C3=N1 | 36.8% (active)
29 | CN1CCN(C(=O)c2cc3ccccc3[nH]2)CC1 | 6.99% (inactive)
30 | Cc1ccc2[nH]c(C)c(/C=C/c3cc[n+](C)cc3)c2c1 | 171% (active)
31 | COC(=O)C1(C)NC(c2ccc(C)cc2)C2C(=O)N(c3ccc(F)cc3)C(=O)C21 (configuration not stated) | 17% (active)
32 | COC(=O)C1C2CC3c4[nH]c5cc(OC)ccc5c4CCN3CC2CC(OC(=O)CC(C)=O)C1OC (configuration not stated) | 7.14% (inactive)
33 | COc1ccccc1CNC(=O)COC(=O)c1cccc(S(=O)(=O)N2CCOCC2)c1 | 6.73% (inactive)
34 | COC(=O)c1ccc2c(c1)NC1=C(C(=O)CC(C)(C)C1)C(c1ccncc1)N2 (configuration not stated) | 9.24% (inactive)
35 | Cc1cc(C)c2nc(NC(=O)C3CCCO3)sc2c1 (configuration not stated) | 36.3% (active)
36 | COc1ccc(OC)c(NC(=S)Nc2ccccc2)c1 | 5.57% (inactive)
37 | COC(=O)CNC(=O)COC(=O)c1cc(F)c(F)cc1Cl | 7.53% (inactive)
38 | Cn1cccc1/C=C1/SC(=S)N(CC(=O)O)C1=O | 176% (active)
39 | CCN(CC)C(=O)C1CCC(CNS(=O)(=O)c2cccc3cccnc23)CC1 (configuration not stated) | 0.91% (inactive)
40 | COc1cc(C2C=C(c3cccs3)Nc3ncnn32)cc(OC)c1OC (configuration not stated) | 12.2% (active)
41 | COc1ccc(OC)c(NC(=O)c2cc(S(=O)(=O)N(C)C)ccc2N2CCCC2)c1 | 7.08% (inactive)
42 | COc1ccc(CNS(=O)(=O)c2cc(-c3cc(C)no3)ccc2OC)cc1OC | 24.2% (active)
43 | Cc1cc(Cn2nc(C(=O)NCC3CC3)cc2-c2ccccc2)on1 | 6.6% (inactive)
44 | CSc1ccc(Cl)c(C(=O)NNC(=O)c2csc(N3CCOCC3)n2)c1 | 9.67% (inactive)
45 | O=C(c1ccccn1)N(Cc1cccs1)C1(C(=O)NC2CCCCC2)CCCCC1 | 1.46% (inactive)
46 | Cc1ccc(N/C=C2/Sc3ccccc3NC2=O)cc1 | 9.19% (inactive)
47 | COc1ccc(/C=C2\Oc3cc(OCC(N)=O)ccc3C2=O)cc1OC | 6.98% (inactive)
48 | Cc1oc(-c2ccccc2Cl)nc1CSc1nc2c(c(=O)[nH]1)CCC2 | 6.98% (inactive)
49 | CCCCOc1[nH]c2nc(-c3ccco3)n(Cc3ccco3)c(=N)c2c1C#N | 7.26% (inactive)
50 | O=C(CCCN1C(=O)c2ccccc2C1=O)Nc1ccc(S(=O)(=O)N2CCCCC2)cc1 | 4.61% (inactive)

Row | SMILES | activation
51 | Brc1ccc2[nH]c3nc(SCCN4CCOCC4)nnc3c2c1 | 6.16% (inactive)
52 | COc1ccc(Nc2nc3ccc(C)cc3cc2C#N)c(OC)c1 | 3.9% (inactive)
53 | CCOC(=O)C1(Cc2cccc(OC)c2)CCN(Cc2ccon2)CC1 | 12.7% (active)
54 | CC(C)(C)OC(=O)N1CCC(Cc2cc(-c3cccnc3)no2)(C(=O)O)CC1 | 15.8% (active)
55 | COc1ccccc1CNc1cc(C)ccc1C | 1250% (active)
56 | Cn1c(CN2CCCC2)nc2cc(NC(=O)COc3ccc([N+](=O)[O-])cc3)ccc21 | 8.98% (inactive)
57 | CCC(Oc1cc(Cl)ccc1Cl)C(=O)NNC(=O)CCC(=O)O (configuration not stated) | 12.2% (active)
58 | Cc1cc(O)c(CN(C)C)c2c1C(=O)/C(=C/c1ccco1)O2 | 8.55% (inactive)
59 | COC(=O)CN(c1cc(OC)ccc1OC)S(=O)(=O)c1ccc(OC)c(OC)c1 | 14.6% (active)
60 | CCN(CC(=O)Nc1c(F)cccc1F)C(=O)CNC(=O)COc1ccccc1 | -0.22% (inactive)
61 | CC1(c2cccc(Br)c2)NC(=O)NC1=O (configuration not stated) | 52.2% (active)
62 | COc1ccc(CNCc2cccc(Cl)c2)cc1 | 4.73% (inactive)
63 | CCOC(=O)/C(C#N)=C\c1ccc(N2CCN(C/C=C/c3ccccc3)CC2)cc1 | 4.67% (inactive)
64 | COc1ccc(-c2cc(C3CC3)nc(SCC(=O)c3cccs3)c2C#N)cc1 | 8.22% (inactive)
65 | CN(C)c1ccc(/C=C(/C(=O)c2ccc(Cl)cc2Cl)n2cncn2)cc1 | 4.11% (inactive)
66 | CCN(c1ccccc1)S(=O)(=O)c1ccc(OC)c(NC(=O)Cn2cnc3c2c(=O)n(C)c(=O)n3C)c1 | 18.8% (active)
67 | c1ccc(-c2cn3nc4c(nc3n2)CCCC4)cc1 | 48.2% (active)
68 | CCNc1cccc2c1C(=O)N(C)C2=O | 1.44% (inactive)
69 | COc1cccc(/C=N/Nc2nnc(C)n2N)c1O | 5.74% (inactive)
70 | Cc1ccc(C2C(C(=O)c3cccs3)=C(O)C(=O)N2c2nnc(C)s2)cc1 (configuration not stated) | 52.5% (active)
71 | O=C(NCC1CC1)c1cccc2c1C(=O)c1ccc(N3CCCC3)cc1S2(=O)=O | 183% (active)
72 | COc1c(Cl)ccc(Cl)c1C(=O)NCc1ccco1 | 8.15% (inactive)
73 | CCc1cc(C(=O)Nc2ccc(OC)nc2)sc1C | 4.99% (inactive)
74 | CSCCC(NC(=O)c1ccccc1Cl)C(=O)N1CCC1 (configuration not stated) | 3.34% (inactive)
75 | O=C(CN1C(=O)NC2(CCCCC2)C1=O)Nc1ccccc1Cl | 12.1% (active)

Row | SMILES | activation
76 | COC(=O)c1cc2c(cc1NC(=O)CSCCc1ccccn1)OCO2 | 7.4% (inactive)
77 | c1ccc2c(c1)CN1CCCC1=N2 | 3.94% (inactive)
78 | CCSc1cc(N2CCCC2)nc(-c2ccc(Cl)cc2)n1 | 6.74% (inactive)
79 | Clc1cccc(C[n+]2cc(-c3ccccc3)n3c2CCC3)c1 | 4.21% (inactive)
80 | CCCCCCN1C=CC(=C/C=C(\C#N)C(=O)OCC)C=C1 | 501% (active)
81 | Cc1cccc(N=Cc2[nH]c3ccc(Br)c(Cl)c3c2O)c1 | 4.45% (inactive)
82 | COc1ccc(C(=O)Cn2cnc3ccccc3c2=O)cc1OC | 6.44% (inactive)
83 | C/C(=N/NC(=O)Nc1ccccc1)c1ccc(C)cc1 | 9.45% (inactive)
84 | CCOC(=O)c1sc(=NC(=O)c2cc(OC)c(OC)c(OC)c2)n(C)c1C | 266% (active)
85 | Cc1ccc(N2CN(Cc3cccnc3)CNC2=S)cc1 | 13.6% (active)
86 | CN(/N=C/c1ccc(-c2ccc([N+](=O)[O-])cc2)o1)c1ccccc1 | 30.8% (active)
87 | CN(C(=O)C1CCC1C(=O)O)c1nc(-c2ccc(Cl)s2)cs1 (configuration not stated) | 176% (active)
88 | O=C(CSCc1ccco1)NC1CCCC1 | 13.6% (active)
89 | COC(=O)[C@H](C)NC(=O)c1cc2c(cn1)[nH]c1ccccc12 | 10.7% (inactive)
90 | Cc1cccc2cc3c(N)c(C(=O)N4CCc5ccccc54)sc3nc12 | 7.08% (inactive)
91 | Cc1ccc(N=Cc2sc(O)c3ccccc23)c(C)c1 | 7.52% (inactive)
92 | CCN1C(=O)[C@@H]2Cc3c([nH]c4ccccc34)C(c3ccc(OC)cc3)N2C1=S (some centres not stated) | 6.48% (inactive)
93 | CN1CC=C2C(C#N)=C(N)C(C#N)(C#N)C(c3ccsc3)C2C1 (configuration not stated) | 7.36% (inactive)
94 | O=C(Nc1ccccc1)NC1CS(=O)(=O)CC1O (configuration not stated) | 149% (active)
95 | CC1=Nc2ccccc2/C1=C\c1nc(-c2ccc(C(F)(F)F)cc2)oc1O | 7.9% (inactive)
96 | O=C(N/N=C/c1c(O)n(-c2ccc(Cl)cn2)c(=O)c2ccccc12)c1ccncc1 | 14.8% (active)
97 | CCOC(=O)C1(Cc2cccc(OC)c2)CCCN(Cc2nccn2CC)C1 (configuration not stated) | 6.61% (inactive)
